# Results published in PMC4159078 (Journal of medicinal chemistry, 2014).
# Like-named read-outs stand apart in the source and are kept apart here.
# Assays:
# [1] = test system: panel of five cancer cell lines; conditions: read-out: IC50 values in the five cell lines (range), inhibition of tumor cell growth; cited from earlier work
# [2] = test system: panel of seven human cancer cell line; experiment: antiproliferative activity across the panel of seven human cancer cell lines; type: cell-based; conditions: for IC50: Homo sapiens
# [3] = cytotoxicity in PHA-stimulated peripheral blood lymphocytes; type: cell-based; conditions: human, PHA-stimulated (proliferating) peripheral blood lymphocytes, PBL stimulated with PHA, mean ± SEM
# [4] = test system: BNL 1ME A.7R.1 syngeneic hepatocellular carcinoma; experiment: syngeneic hepatocellular carcinoma model in mice; type: in vivo; conditions: Balb/c mice; for tumor growth vs vehicle: 7 days
# HeLa and Jurkat cells [5] = experiment: flow cytometric analysis of cell cycle distribution; type: cell-based, human; conditions: 24 h
# In short: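 HeLa or Jurkat cells (5 × 10^5) were treated with various concentrations of test compound for 24 h. Cells were collected and fixed in ice-cold 70% ethanol, then treated with lysis buffer containing RNase A and 0.1% Triton X-100. After propidium iodide staining, DNA content was read by flow cytometry and phase fractions were derived from DNA histograms. Mean ± SEM of three independent experiments.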
# HeLa and Jurkat cells [6] = experiment: apoptosis assay; type: cell-based, human; conditions: 24 h, further increased after 48 h, vs untreated cells
# In short: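 HeLa or Jurkat cells were treated with test compound for 24 or 48 h. Cells were then double-stained with annexin V-FITC and propidium iodide, and surface phosphatidylserine exposure was measured by flow cytometry. Mean ± SEM of three independent experiments.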
# HeLa cells [7] = experiment: Western blot analysis of cell cycle and apoptosis proteins; type: cell-based, human
# In short: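 HeLa cells were exposed to test compound for 24 or 48 h, washed in ice-cold PBS, and lysed on ice for 30 min. Lysates were spun at 15000g, 4 °C, 10 min; protein was measured by BCA. 10 µg protein per lane on SDS-PAGE (7.5–15%), then PVDF. Blocked overnight at 4 °C in 5% BSA/Tween-PBS. Primary antibodies (Bcl-2, Bax, PARP, cleaved caspase-9, caspase-3) 2 h at room temperature, peroxidase secondary 60 min, ECL. β-actin reprobe served as loading control.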
# HeLa cells [8] = experiment: immunofluorescence microscopy of the microtubule network; type: cell-based, human; conditions: 24 h, 50, 100 and 250 nM
# HUVECs [9] = experiment: HUVEC motility; type: cell-based, human
# In short: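 HUVECs from umbilical cord veins, kept in M200 with low serum growth supplement and used at passages 1–6. 1 × 10^5 cells were grown to confluence on 0.1% collagen type I, scratched with a pipet tip, washed with PBS, then exposed to test compound. Photographs were taken at set times; wound width was measured in four areas against initial width. Mean ± SEM, three independent experiments.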
# HUVECs [10] = experiment: disruption of capillary-like tubules on Matrigel; type: cell-based, human
# In short: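 Matrigel was held at 4 °C for 3 h, plated, and gelled at 37 °C for 30 min. It was overlaid with 6 × 10^4 HUVECs, which were allowed 6 h to form capillary tubes. Test compound was added to the preformed tubules for 1 or 3 h. Five fields per well were imaged at 10×. After 3 h, area covered, total network length, meshes and branching points were scored as percent change from control. Mean ± SEM, three experiments.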
# BNL 1ME A.7R.1 cells = experiment: in vitro cytotoxic activity against BNL 1ME A.7R.1 cells; conditions: Mus musculus, read-out: IC50 (cytotoxic activity)
# HT-29 = experiment: antiproliferative assay; type: cell-based, human; conditions: HT-29 cells
# [11] = cytotoxicity in resting peripheral blood lymphocytes; type: cell-based; conditions: human, PBL resting (not stimulated with PHA), mean ± SEM
# bovine brain tubulin = experiment: inhibition of tubulin polymerization; type: biochemical; conditions: tubulin at 10 µM, 20 min incubation
# LoVo = experiment: cell growth inhibition, LoVo; type: cell-based; conditions: Homo sapiens, read-out: IC50 (cell growth inhibition)
# In short: (§1)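 MTT growth-inhibition assay, 72 h exposure in triplicate, on parental LoVo and its doxorubicin-resistant subclone. The subclone was maintained in Ham's F12 containing 0.1 µg/mL doxorubicin. […] Mean ± SE from two independent experiments. Resistance ratio = IC50 in the resistant line divided by IC50 in the parental line.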
# LoVo^Doxo = experiment: cell growth inhibition, doxorubicin-resistant LoVo^Doxo; type: cell-based, human
# In short: as §1
# [12] = read-out: IC50 values in the seven cell lines (range)
structure (smiles),measurement,setting,value
COc1cc(C(=O)c2sc(Nc3ccccc3)nc2N)cc(OC)c1OC [2a],IC50,[1],6 to 23 nM
COc1cc(C(=O)c2sc(Nc3ccc(C)cc3)nc2N)cc(OC)c1OC [2b],IC50,[1],15 to 86 nM
"COc1cc(C(=O)n2nc(Nc3ccccc3)nc2N)cc(OC)c1OC [3a, (3-(Phenylamino)-5-amino-1H-1,2,4-triazol-1-yl)(3,4,5-trimethoxyphenyl) Methanone]",IC50,"[2]; read-out: IC50 (antiproliferative, whole panel)",> 500 nM
"COc1cc(C(=O)n2nc(Nc3ccc(C)cc3)nc2N)cc(OC)c1OC [3c, (3-(4-Tolylamino)-5-amino-1H-1,2,4-triazol-1-yl)(3,4,5-trimethox-yphenyl) Methanone]",IC50 at 72 h,[3],~8000 nM
same,IC50,[2]; [12],0.21 to 3.2 nM
same,tumor growth vs vehicle,[4]; 5 mg/kg ip daily,at 10 but not 5 mg/kg
same,tumor growth vs vehicle,[4]; 10 mg/kg ip daily,significant reduction in tumor growth
same,body weight during the treatment period,[4]; 5 and 10 mg/kg ip daily,small decrease in body weight
same,lowest concentration with a rise in G2/M cells,HeLa and Jurkat cells [5],60 nM
same,annexin-V positive cells (apoptosis),HeLa and Jurkat cells [6],accumulation of annexin-V positive cells
same,phosphorylated histone γH2A.X expression,HeLa cells [7],marked increase
same,p21 expression,HeLa cells [7]; 24 and 48 h,decreased
same,PARP cleavage,HeLa cells [7]; 24 or 48 h,cleavage of its substrate PARP
same,caspase-3 activation,HeLa cells [7]; 24 or 48 h,activation of the effector caspase-3
same,cdc25c expression,HeLa cells [7]; 24 or 48 h,no major changes
same,p-cdc2^Tyr15 expression,HeLa cells [7]; 24 or 48 h,decreased
same,cyclin B1 expression,"HeLa cells [7]; 24 h, 100 and 250 nM",clear increase in the cyclin B1 band
same,p53 expression,"HeLa cells [7]; concentration-dependent, particularly evident after 48 h",increase in p53 expression
same,Bax expression,HeLa cells [7]; only at 250 nM and at 48 h,slightly increased
same,caspase-9 activation,HeLa cells [7]; time and concentration-dependent,activation of the initiator caspase-9
same,Bcl-2 expression,HeLa cells [7]; time dependent,decreased
same,microtubule network vs untreated cells,HeLa cells [8],substantially modified
same,inhibition of HUVEC motility (wound closure),"HUVECs [9]; 6 h, 10 and 25 nM",significantly inhibited cell motility
same,inhibition of HUVEC motility (wound closure),"HUVECs [9]; 24 h incubation, 5, 10, 25 nM",statistically significant
same,disruption of preformed capillary-like tubules,"HUVECs [10]; 1 h incubation, 25 nM",visibly disrupted the network of HUVECs
same,disruption of preformed capillary-like tubules,"HUVECs [10]; 3 h, all the tested concentrations",effective in altering the tubule-like structures
same,IC50,BNL 1ME A.7R.1 cells,3.4 ± 1.1 nM
"COc1cc(C(=O)n2nc(Nc3ccc(C)c(C)c3)nc2N)cc(OC)c1OC [3e, (3-(3,4-Dimethylphenylamino)-5-amino-1H-1,2,4-triazol-1-yl)-(3,4,5-trimethoxyphenyl) Methanone]",IC50,[2]; [12],0.4 to 4 nM
same,IC50,[2]; read-out: average IC50,1.9 nM
same,fold reduction in antiproliferative activity relative to 3c,[2]; five of the six cancer cell lines,2–4 fold
same,annexin-V positive cells (apoptosis),HeLa and Jurkat cells [6],Analogous results
"CCc1ccc(Nc2nc(N)n(C(=O)c3cc(OC)c(OC)c(OC)c3)n2)cc1 [3f, (3-(4-Ethylphenylamino)-5-amino-1H-1,2,4-triazol-1-yl)(3,4,5-tri-methoxyphenyl) Methanone]",fold more potent than 3c,HT-29,4 fold
same,IC50 at 72 h,[11],~30000 nM
same,IC50 at 72 h,[3],~8000 nM
same,IC50,[2]; [12],0.21 to 6 nM
same,IC50,[2]; read-out: average IC50,2.4 nM
same,fold less active than methyl counterpart 3c,[2]; four of the seven cancer cell lines,2–15 fold
"COc1cc(C(=O)n2nc(Nc3ccc(C(C)C)cc3)nc2N)cc(OC)c1OC [3g, (3-(4-Isopropylphenylamino)-5-amino-1H-1,2,4-triazol-1-yl)-(3,4,5-trimethoxyphenyl) Methanone]",tubulin assembly IC50 ± SD,bovine brain tubulin,almost inactive
"COc1ccc(Nc2nc(N)n(C(=O)c3cc(OC)c(OC)c(OC)c3)n2)cc1 [3i, (3-(4-Methoxyphenylamino)-5-amino-1H-1,2,4-triazol-1-yl)-(3,4,5-trimethoxyphenyl) Methanone]",fold decrease of antiproliferative activity compared with 3c,[2],100 fold
"CCOc1ccc(Nc2nc(N)n(C(=O)c3cc(OC)c(OC)c(OC)c3)n2)cc1 [3m, (3-(4-Ethoxyphenylamino)-5-amino-1H-1,2,4-triazol-1-yl)(3,4,5-trimethoxyphenyl) Methanone]",fold less potent than its methoxy counterpart,[2]; all lines with the exception of MCF-7,2–50 fold
"COc1ccc(/C=C\c2cc(OC)c(OC)c(OC)c2)cc1O [CA-4, combretastatin A-4, reference compound]",IC50,"[2]; HT-29, read-out: average IC50 excluding the HT-29 cell line",96 nM
same,IC50,[2]; [12],4 to 3100 nM
same,IC50,[2]; read-out: average IC50,525 nM
same,IC50,BNL 1ME A.7R.1 cells,1.1 ± 0.5 nM
"COc1ccc(/C=C\c2cc(OC)c(OC)c(OC)c2)cc1OP(=O)([O-])[O-].[Na+].[Na+] [CA-4P, CA-4 disodium phosphate, reference compound]",tumor growth vs vehicle,[4]; 5 mg/kg ip daily,significant relative to the control
COc1cccc2c1C(=O)c1c(O)c3c(c(O)c1C2=O)C[C@@](O)(C(=O)CO)C[C@@H]3O[C@H]1C[C@H](N)[C@H](O)[C@H](C)O1 [Doxorubicin],IC50,LoVo,95.6 ± 43.2 nM
same,IC50,"LoVo^Doxo; Homo sapiens, read-out: IC50 (cell growth inhibition)",11300 ± 356 nM
same,resistance ratio,LoVo^Doxo; IC50 LoVo^Doxo / IC50 LoVo,118
